Source: ChEMBL document CHEMBL3797186, “Single Residue Substitutions That Confer Voltage-Gated Sodium Ion Channel Subtype Selectivity in the NaV1.7 Inhibitory Peptide GpTx-1” (J Med Chem, 2016)
pIC50: −log10 of the molar value. Positions of bridges follow the written chain, without caps; N, C: chain ends. Residues, ends and D or L forms follow the SMILES beside them.

Biological target: Sodium channel protein type 5 subunit alpha (Homo sapiens, UniProt Q14524)
Test: Inhibition of human Nav1.5 expressed in HEK293 cells assessed as inward peak current by ion-works quattro patch clamp electrophysiology method
Format: cell-based
Method in brief: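 Stable HEK293 line expressing human NaV1.5, recorded by population patch clamp on the IonWorks Quattro.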

Sodium channel protein type 5 subunit alpha, sequence (Q14524 whole entry): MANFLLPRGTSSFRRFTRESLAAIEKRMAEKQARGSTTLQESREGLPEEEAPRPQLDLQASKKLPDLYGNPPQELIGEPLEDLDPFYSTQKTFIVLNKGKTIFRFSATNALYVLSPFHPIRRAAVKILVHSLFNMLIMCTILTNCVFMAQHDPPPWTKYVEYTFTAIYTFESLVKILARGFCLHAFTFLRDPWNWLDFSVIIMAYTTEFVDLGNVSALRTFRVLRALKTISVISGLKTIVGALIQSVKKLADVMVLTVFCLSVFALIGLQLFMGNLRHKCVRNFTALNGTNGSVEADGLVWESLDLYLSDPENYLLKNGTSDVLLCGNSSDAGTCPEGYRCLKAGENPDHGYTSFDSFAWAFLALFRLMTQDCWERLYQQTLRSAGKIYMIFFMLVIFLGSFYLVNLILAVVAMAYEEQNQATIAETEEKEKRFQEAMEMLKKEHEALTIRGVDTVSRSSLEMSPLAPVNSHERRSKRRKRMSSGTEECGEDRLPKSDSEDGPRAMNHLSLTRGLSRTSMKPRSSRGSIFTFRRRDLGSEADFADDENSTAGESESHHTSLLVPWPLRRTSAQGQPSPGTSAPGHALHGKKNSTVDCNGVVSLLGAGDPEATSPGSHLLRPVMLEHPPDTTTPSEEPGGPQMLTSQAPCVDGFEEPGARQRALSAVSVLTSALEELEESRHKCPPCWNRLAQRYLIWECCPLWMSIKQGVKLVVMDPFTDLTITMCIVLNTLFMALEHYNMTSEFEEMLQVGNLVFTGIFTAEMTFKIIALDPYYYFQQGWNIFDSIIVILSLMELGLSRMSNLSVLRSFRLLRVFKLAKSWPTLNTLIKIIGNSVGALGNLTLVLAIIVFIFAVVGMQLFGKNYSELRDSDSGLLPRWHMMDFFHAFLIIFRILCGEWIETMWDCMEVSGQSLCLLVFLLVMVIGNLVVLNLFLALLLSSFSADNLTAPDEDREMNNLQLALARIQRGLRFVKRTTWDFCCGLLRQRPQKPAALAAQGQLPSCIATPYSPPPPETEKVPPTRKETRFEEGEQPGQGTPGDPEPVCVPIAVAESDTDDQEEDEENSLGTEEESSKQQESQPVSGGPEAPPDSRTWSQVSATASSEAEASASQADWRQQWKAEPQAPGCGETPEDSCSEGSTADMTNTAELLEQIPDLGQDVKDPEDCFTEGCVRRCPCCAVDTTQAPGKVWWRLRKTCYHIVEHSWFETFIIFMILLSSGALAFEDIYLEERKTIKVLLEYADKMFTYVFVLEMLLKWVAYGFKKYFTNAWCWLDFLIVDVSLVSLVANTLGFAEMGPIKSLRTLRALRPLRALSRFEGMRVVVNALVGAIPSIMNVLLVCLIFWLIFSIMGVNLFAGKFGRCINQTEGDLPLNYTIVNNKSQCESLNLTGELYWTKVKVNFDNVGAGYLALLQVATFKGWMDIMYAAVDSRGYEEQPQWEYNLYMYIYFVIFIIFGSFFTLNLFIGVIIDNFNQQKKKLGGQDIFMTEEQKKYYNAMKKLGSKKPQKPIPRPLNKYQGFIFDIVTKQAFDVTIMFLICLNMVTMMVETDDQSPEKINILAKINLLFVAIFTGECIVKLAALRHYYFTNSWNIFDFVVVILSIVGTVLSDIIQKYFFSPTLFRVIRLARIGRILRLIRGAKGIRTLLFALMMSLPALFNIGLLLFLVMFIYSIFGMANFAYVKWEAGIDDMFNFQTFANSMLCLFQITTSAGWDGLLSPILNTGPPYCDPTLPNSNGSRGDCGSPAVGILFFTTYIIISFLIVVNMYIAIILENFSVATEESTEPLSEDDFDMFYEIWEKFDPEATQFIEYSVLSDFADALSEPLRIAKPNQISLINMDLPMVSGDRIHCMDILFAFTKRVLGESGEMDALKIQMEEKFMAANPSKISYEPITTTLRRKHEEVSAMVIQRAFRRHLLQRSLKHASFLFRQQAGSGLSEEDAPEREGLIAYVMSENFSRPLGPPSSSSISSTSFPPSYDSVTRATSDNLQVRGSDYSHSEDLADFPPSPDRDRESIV

| Compound | pIC50 |
| --- | --- |
| CC[C@H](C)[C@@H]1NC(=O)[C@@H]2CSSC[C@@H]3NC(=O)[C@H](C(C)C)NC(=O)[C@H](CC(C)C)NC(=O)[C@H](CC(N)=O)NC(=O)[C@@H]4CCCN4C(=O)[C@H](CCCNC(=N)N)NC(=O)[C@H](CSSC[C@H](NC(=O)[C@@H](N)CC(=O)O)C(=O)N[C@@H](CC(C)C)C(=O)NCC(=O)N[C@@H](Cc4ccccc4)C(=O)N[C@@H](CCSC)C(=O)N[C@@H](CCCNC(=N)N)C(=O)N[C@@H](CCCCN)C(=O)N2)NC(=O)[C@H](CSSC[C@@H](C(=O)N[C@@H](CCCCN)C(=O)N[C@@H](Cc2ccc(O)cc2)C(=O)N[C@H](C(=O)N[C@@H](Cc2ccccc2)C(=O)N[C@@H](CCCCN)C(N)=O)C(C)C)NC(=O)[C@H](Cc2c[nH]c4ccccc24)NC(=O)[C@H](CCCCN)NC(=O)[C@H](Cc2cnc[nH]2)NC(=O)[C@H]([C@@H](C)O)NC(=O)[C@H](CCCNC(=N)N)NC(=O)[C@H](CO)NC3=O)NC(=O)[C@H](CCCCN)NC(=O)[C@H](CC(=O)O)NC(=O)[C@H](CC(N)=O)NC(=O)[C@H](CC(=O)O)NC(=O)[C@@H]2CCCN2C1=O | < 5.30 |
| CC[C@H](C)[C@@H]1NC(=O)[C@@H]2CSSC[C@@H]3NC(=O)[C@H](C(C)C)NC(=O)[C@H](CC(C)C)NC(=O)[C@H](CCCNC(=N)N)NC(=O)[C@@H]4CCCN4C(=O)[C@H](CCCNC(=N)N)NC(=O)[C@H](CSSC[C@H](NC(=O)[C@@H](N)CC(=O)O)C(=O)N[C@@H](CC(C)C)C(=O)NCC(=O)N[C@@H](Cc4ccccc4)C(=O)N[C@@H](CCSC)C(=O)N[C@@H](CCCNC(=N)N)C(=O)N[C@@H](CCCCN)C(=O)N2)NC(=O)[C@H](CSSC[C@@H](C(=O)N[C@@H](CCCCN)C(=O)N[C@@H](Cc2ccc(O)cc2)C(=O)N[C@H](C(=O)N[C@@H](Cc2ccccc2)C(N)=O)C(C)C)NC(=O)[C@H](Cc2c[nH]c4ccccc24)NC(=O)[C@H](CCCCN)NC(=O)[C@H](Cc2cnc[nH]2)NC(=O)[C@H]([C@@H](C)O)NC(=O)[C@H](CCCNC(=N)N)NC(=O)[C@H](CO)NC3=O)NC(=O)[C@H](CCCCN)NC(=O)[C@H](CC(=O)O)NC(=O)[C@H](CC(N)=O)NC(=O)[C@H](CC(=O)O)NC(=O)[C@@H]2CCCN2C1=O (H-DCLGFMRKCIPDNDKCCRPRLVCSRTHKWCKYVF-NH2; disulfide 2-17, 9-23, 16-30) | < 5.30 |
| CC[C@H](C)[C@@H]1NC(=O)[C@@H]2CSSC[C@@H]3NC(=O)[C@H](C(C)C)NC(=O)[C@H](CC(C)C)NC(=O)[C@H](CC(N)=O)NC(=O)[C@@H]4CCCN4C(=O)[C@H](CCCNC(=N)N)NC(=O)[C@H](CSSC[C@H](NC(=O)[C@@H](N)CC(=O)O)C(=O)N[C@@H](CC(C)C)C(=O)NCC(=O)N[C@@H](Cc4ccccc4)C(=O)N[C@@H](CCSC)C(=O)N[C@@H](CCCNC(=N)N)C(=O)N[C@@H](CCCCN)C(=O)N2)NC(=O)[C@H](CSSC[C@@H](C(=O)N[C@@H](CCCCN)C(=O)N[C@@H](Cc2ccc(O)cc2)C(=O)N[C@H](C(=O)N[C@@H](Cc2ccccc2)C(N)=O)C(C)C)NC(=O)[C@H](Cc2c[nH]c4ccccc24)NC(=O)[C@H](CCCCN)NC(=O)[C@H](Cc2cnc[nH]2)NC(=O)[C@H]([C@@H](C)O)NC(=O)[C@H](CCCNC(=N)N)NC(=O)[C@H](CO)NC3=O)NC(=O)[C@H](CCCCN)NC(=O)[C@H](CC(=O)O)NC(=O)[C@H](CC(N)=O)NC(=O)[C@H](CCCCN)NC(=O)[C@@H]2CCCN2C1=O (H-DCLGFMRKCIPKNDKCCRPNLVCSRTHKWCKYVF-NH2; disulfide 2-17, 9-23, 16-30) | < 5.33 |
| CSCC[C@@H]1NC(=O)[C@H](Cc2ccccc2)NC(=O)CNC(=O)[C@H](CC(C)C)NC(=O)[C@@H](NC(=O)[C@@H](N)CC(=O)O)CSSC[C@@H]2NC(=O)[C@@H]3CSSC[C@@H](C(=O)N[C@@H](CCCCN)C(=O)N[C@@H](Cc4ccc(O)cc4)C(=O)N[C@H](C(=O)N[C@@H](Cc4ccccc4)C(N)=O)C(C)C)NC(=O)[C@H](Cc4c[nH]c5ccccc45)NC(=O)[C@H](CCCCN)NC(=O)[C@H](Cc4cnc[nH]4)NC(=O)[C@H]([C@@H](C)O)NC(=O)[C@H](CCCNC(=N)N)NC(=O)[C@H](CO)NC(=O)[C@H](CSSC[C@H](NC(=O)[C@H](CCCCN)NC(=O)[C@H](CCCNC(=N)N)NC1=O)C(=O)N[C@@H](Cc1cnc[nH]1)C(=O)N1CCC[C@H]1C(=O)N[C@@H](CC(=O)O)C(=O)N[C@@H](CC(N)=O)C(=O)N[C@@H](CC(=O)O)C(=O)N[C@@H](CCCCN)C(=O)N3)NC(=O)[C@H](C(C)C)NC(=O)[C@H](CC(C)C)NC(=O)[C@H](CC(N)=O)NC(=O)[C@@H]1CCCN1C(=O)[C@H](CCCNC(=N)N)NC2=O (H-DCLGFMRKCHPDNDKCCRPNLVCSRTHKWCKYVF-NH2; disulfide 2-17, 9-23, 16-30) | < 5.30 |
| CSCC[C@@H]1NC(=O)[C@H](Cc2ccccc2)NC(=O)CNC(=O)[C@H](CC(C)C)NC(=O)[C@@H](NC(=O)[C@@H](N)CC(=O)O)CSSC[C@@H]2NC(=O)[C@@H]3CSSC[C@@H](C(=O)N[C@@H](CCCCN)C(=O)N[C@@H](Cc4ccc(O)cc4)C(=O)N[C@H](C(=O)N[C@@H](Cc4ccccc4)C(N)=O)C(C)C)NC(=O)[C@H](Cc4c[nH]c5ccccc45)NC(=O)[C@H](CCCCN)NC(=O)[C@H](Cc4cnc[nH]4)NC(=O)[C@H]([C@@H](C)O)NC(=O)[C@H](CCCNC(=N)N)NC(=O)[C@H](CO)NC(=O)[C@H](CSSC[C@H](NC(=O)[C@H](CCCCN)NC(=O)[C@H](CCCNC(=N)N)NC1=O)C(=O)N[C@@H](Cc1ccc(C(=O)O)cc1)C(=O)N1CCC[C@H]1C(=O)N[C@@H](CC(=O)O)C(=O)N[C@@H](CC(N)=O)C(=O)N[C@@H](CC(=O)O)C(=O)N[C@@H](CCCCN)C(=O)N3)NC(=O)[C@H](C(C)C)NC(=O)[C@H](CC(C)C)NC(=O)[C@H](CC(N)=O)NC(=O)[C@@H]1CCCN1C(=O)[C@H](CCCNC(=N)N)NC2=O | < 5.32 |
| CC[C@H](C)[C@@H]1NC(=O)[C@@H]2CSSC[C@@H]3NC(=O)[C@H](C(C)C)NC(=O)[C@H](CC(C)C)NC(=O)[C@H](CC(N)=O)NC(=O)[C@@H]4CCCN4C(=O)[C@H](CCCNC(=N)N)NC(=O)[C@H](CSSC[C@H](NC(=O)[C@@H](N)CC(=O)O)C(=O)N[C@@H](CC(C)C)C(=O)N[C@@H](CCC(=O)O)C(=O)N[C@@H](Cc4ccccc4)C(=O)N[C@@H](CCSC)C(=O)N[C@@H](CCCNC(=N)N)C(=O)N[C@@H](CCCCN)C(=O)N2)NC(=O)[C@H](CSSC[C@@H](C(=O)N[C@@H](CCCCN)C(=O)N[C@@H](Cc2ccc(O)cc2)C(=O)N[C@H](C(=O)N[C@@H](Cc2ccccc2)C(N)=O)C(C)C)NC(=O)[C@H](Cc2c[nH]c4ccccc24)NC(=O)[C@H](CCCCN)NC(=O)[C@H](Cc2cnc[nH]2)NC(=O)[C@H]([C@@H](C)O)NC(=O)[C@H](CCCNC(=N)N)NC(=O)[C@H](CO)NC3=O)NC(=O)[C@H](CCCCN)NC(=O)[C@H](CC(=O)O)NC(=O)[C@H](CC(N)=O)NC(=O)[C@H](CC(=O)O)NC(=O)[C@@H]2CCCN2C1=O (H-DCLEFMRKCIPDNDKCCRPNLVCSRTHKWCKYVF-NH2; disulfide 2-17, 9-23, 16-30) | < 5.30 |
